Test results as given in ChEMBL document CHEMBL4321880 (J Med Chem, 2020).

Columns and labels:
[1] = target: CYP3A5 (Homo sapiens, UniProt P20815); experiment: Inhibition of human recombinant CYP3A5 expressed in supersomes assessed as decrease in formation of D-luciferin at 1.89 uM using luciferin-IPA as substrate incubated for 10 mins in presence of NADPH by P450-Glo luminescence assay relative to control; settings: probe luciferin-IPA
[2] = tested on: ASPC1; experiment: Cytotoxicity against CRISPR/Cas9-mediated CYP3A5 knock-out and doxycycline-induced CYP3A4 overexpressing human AsPC1 cells assessed as cell growth; format: ADME, cell-based
Procedure, shortened: (§1)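 Cells seeded at 10,000/well. Dox-inducible lines were induced with 100 ng/mL doxycycline, then treated 24 h later with compound at 16 two-fold dilutions (0.0003–10 μM) plus 5 μM midazolam, in 0.66% DMSO final, for 24 h. Phase-contrast confluence imaging followed. Values were normalized to six 0.66% DMSO replicates and fitted with a three-parameter log(inhibitor) vs response curve.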

[3] = tested on: ASPC1; experiment: Cytotoxicity against CRISPR/Cas9-mediated CYP3A5 knock-out human AsPC1 cells assessed as cell growth; format: ADME, cell-based; procedure, shortened: as §1
[4] = tested on: ASPC1; experiment: Cytotoxicity against doxycycline-induced CYP3A5 overexpressing wild type human AsPC1 cells assessed as cell growth; format: ADME, cell-based; procedure, shortened: as §1
[5] = tested on: ASPC1; experiment: Cytotoxicity against wild type human AsPC1 cells assessed as cell growth; format: cell-based; procedure, shortened: as §1
[6] = tested on: ASPC1; experiment: Cytotoxicity against CRISPR/Cas9-mediated CYP3A5 knock-out and doxycycline-induced CYP3A5 overexpressing human AsPC1 cells assessed as cell growth; format: ADME, cell-based; procedure, shortened: as §1
[7] = tested on: ASPC1; experiment: Cytotoxicity against CRISPR/Cas9-mediated CYP3A5 knock-out and lentiviral pLVX-TRE3G-ZsGreen1-CYP3A4 transduced human AsPC1 cells overexpressing CYP3A4 assessed as cell growth; format: ADME, cell-based; procedure, shortened: as §1
[8] = tested on: ASPC1; experiment: Increase in CYP3A4 expression in CRISPR/Cas9-mediated CYP3A5 knock-out and doxycycline-induced CYP3A4 overexpressing human AsPC1 cells at 1 uM after 24 hrs by Western blot analysis; format: ADME, cell-based; settings: aspc1, 24 h
Procedure, shortened: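 Overexpression was induced with 100 ng/mL doxycycline. […] Blots were probed with anti-CYP3A4 K03 (also detects CYP3A5) and β-actin, with infrared dye secondaries. Bands were normalized to actin across triplicate gels, with DMSO set as 1.0.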

[9] = tested on: ASPC1; experiment: Cytotoxicity against CRISPR/Cas9-mediated CYP3A5 knock-out and lentiviral pLVX-TRE3G-ZsGreen1-CYP3A5 transduced human AsPC1 cells overexpressing CYP3A5 assessed as cell growth; format: ADME, cell-based; procedure, shortened: as §1
[10] = tested on: ASPC1; experiment: Cytotoxicity against lentiviral pLVX-TRE3G-ZsGreen1-CYP3A5 transduced wild type human AsPC1 cells overexpressing CYP3A5 assessed as cell growth; format: ADME, cell-based; procedure, shortened: as §1
[11] = target: T1, Cytochrome P450 3A5 (Homo sapiens, UniProt P20815); experiment: Binding affinity to heme in His-tagged CYP3A5 (unknown origin) expressed in Escherichia coli DH5alpha assessed as formation of five-coordinate ferric heme iron by measuring type 1 Soret shift from 417 nm (low spin) to 395 nm (high spin) by UV-vis spectrophotometric titration analysis
Procedure, shortened: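 Purified recombinant His-tagged CYP3A5 titrated with successive ligand additions until heme absorbance stopped changing. The ligand-free spectrum was subtracted to give difference spectra. Peak-minus-trough values were plotted against ligand concentration and fitted to a binding equation for Kd. Wavelength pairs: ΔA 386–418 nm for the type I shift; ΔA 432–410 nm for the type II shift.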

[12] = target: T1, Cytochrome P450 3A5; experiment: Binding affinity to His-tagged CYP3A5 (unknown origin) expressed in Escherichia coli DH5alpha assessed as five-coordinate HS ferric heme iron state formation with displacement of distal water ligand by EPR spectroscopy
Procedure, shortened: (§2)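 Continuous-wave X-band EPR of purified recombinant enzyme, alone and in complex with ligand. Spectra were compared against the ligand-free form.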

[13] = target: Cytochrome P450 3A4 (Homo sapiens, UniProt P08684); experiment: Binding affinity to His-tagged CYP3A4 (unknown origin) expressed in Escherichia coli DH5alpha assessed as induction of HS formation by EPR spectroscopy; format: ADME; procedure, shortened: as §2
Chain of Cytochrome P450 3A4 (P08684 whole entry): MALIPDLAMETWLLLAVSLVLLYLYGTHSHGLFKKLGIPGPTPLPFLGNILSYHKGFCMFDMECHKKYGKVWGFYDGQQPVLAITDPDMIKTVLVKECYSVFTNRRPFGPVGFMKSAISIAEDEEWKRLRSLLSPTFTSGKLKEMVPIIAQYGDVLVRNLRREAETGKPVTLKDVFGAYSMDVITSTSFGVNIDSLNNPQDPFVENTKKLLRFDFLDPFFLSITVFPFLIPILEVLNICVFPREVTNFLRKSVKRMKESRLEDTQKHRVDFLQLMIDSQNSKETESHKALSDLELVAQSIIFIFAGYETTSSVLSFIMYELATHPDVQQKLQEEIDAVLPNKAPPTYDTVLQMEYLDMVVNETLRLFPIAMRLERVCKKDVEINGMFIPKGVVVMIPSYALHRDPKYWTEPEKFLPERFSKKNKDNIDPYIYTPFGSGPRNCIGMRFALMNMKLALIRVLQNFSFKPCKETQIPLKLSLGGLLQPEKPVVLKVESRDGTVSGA

T1 sequence (P20815 whole entry): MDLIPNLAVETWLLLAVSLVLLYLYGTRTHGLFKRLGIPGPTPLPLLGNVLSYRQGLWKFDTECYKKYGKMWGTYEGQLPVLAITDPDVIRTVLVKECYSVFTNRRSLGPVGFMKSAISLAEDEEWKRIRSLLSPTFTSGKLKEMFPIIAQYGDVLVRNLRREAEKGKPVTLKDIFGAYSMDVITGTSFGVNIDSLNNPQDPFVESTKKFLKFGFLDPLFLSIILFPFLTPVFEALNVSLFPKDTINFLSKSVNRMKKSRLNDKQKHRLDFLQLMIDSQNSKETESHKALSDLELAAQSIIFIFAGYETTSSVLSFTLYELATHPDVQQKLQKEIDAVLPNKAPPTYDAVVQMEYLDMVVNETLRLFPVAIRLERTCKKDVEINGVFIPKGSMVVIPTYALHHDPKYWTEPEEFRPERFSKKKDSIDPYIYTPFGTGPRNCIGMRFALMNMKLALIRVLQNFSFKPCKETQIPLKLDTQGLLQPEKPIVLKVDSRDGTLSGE
Chain of CYP3A5 (P20815 whole entry): as above

Compound | inhibition at 10 min, 1.89 µM [1] [%] | Activity [2] | Activity [3] | Activity [4] | Activity [5] | Activity [6] | Activity [7] | Activity [8] | Activity [9] | Activity [10] | Activity [11] | Activity [12] | Activity [13]
CC(=O)N1CCN(c2ccc(OCC3COC(Cn4ccnc4)(c4ccc(Cl)cc4Cl)O3)cc2)CC1 (stereo not drawn) [KETOCONAZOLE] | 100 | Non-Toxic | Non-Toxic | Non-Toxic | Non-Toxic | Non-Toxic | Non-Toxic | Active | Non-Toxic | Non-Toxic |  |  | 
Cc1ncc2n1-c1ccc(Cl)cc1C(c1ccccc1F)=NC2 [MIDAZOLAM] |  |  |  |  |  |  |  |  |  |  | Active | Active | Active
